Data published in ChEMBL document CHEMBL1145439, “Fluorine-18-labeled benzamide analogues for imaging the sigma2 receptor status of solid tumors with positron emission tomography” (J Med Chem, 2007).

Tests used:
Heart [1] = experiment: Biodistribution in heart of mouse EMT6 tumor bearing BALB/c mouse at 10 to 20 uCi after 60 mins; format: ADME, organism-based; settings: in vivo, 1 h
Method in brief: (§1)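 EMT-6 cells (5×10^5 in 100 µL PBS) implanted s.c. in scapular region of female Balb/c mice (~2 months, 17-22 g); studied 7-10 days later at ~0.2 cm3 tumor. 18F tracer 10-20 µCi in 100-150 µL saline via tail vein; ≥4 mice per time point; tissue removed at sacrifice, weighed, gamma-counted; %ID/g calculated.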

Blood [2] = experiment: Biodistribution in blood of mouse EMT6 tumor bearing BALB/c mouse at 10 to 20 uCi after 120 mins; format: ADME, organism-based; settings: in vivo, 2 h; method in brief: as §1
EMT6 [3] = experiment: Biodistribution in tumor of mouse EMT6 tumor bearing BALB/c mouse at 10 to 20 uCi after 120 mins; format: ADME, organism-based; settings: emt6, 2 h; method in brief: as §1
Lung [4] = experiment: Biodistribution in lung of mouse EMT6 tumor bearing BALB/c mouse at 10 to 20 uCi after 120 mins; format: ADME, organism-based; settings: in vivo, 2 h; method in brief: as §1
[5] = Tumor to fat ratio of the drug in mouse EMT6 tumor bearing BALB/c mouse at 10 to 20 uCi after 2 hrs; format: ADME
Method in brief: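 Tumor-bearing female Balb/c mice (EMT-6 s.c. allograft, ~0.2 cm3) given 10-20 µCi 18F tracer in saline i.v. via tail vein; ≥4 per group; killed 120 min later. Tissues weighed and gamma-counted; ratio = tumor %ID/g divided by that organ's %ID/g.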

Brain [6] = experiment: Biodistribution in brain of EMT6 tumor bearing BALB/c mouse at 10 to 20 uCi after 60 mins; format: ADME, organism-based; settings: in vivo, 1 h; method in brief: as §1
Blood [7] = experiment: Biodistribution in blood of mouse EMT6 tumor bearing BALB/c mouse at 10 to 20 uCi after 30 mins; format: ADME, organism-based; settings: in vivo, 0.5 h; method in brief: as §1
Blood [8] = experiment: Biodistribution in blood of mouse EMT6 tumor bearing BALB/c mouse at 10 to 20 uCi after 60 mins; format: ADME, organism-based; settings: in vivo, 1 h; method in brief: as §1
Heart [9] = experiment: Biodistribution in heart of mouse EMT6 tumor bearing BALB/c mouse at 10 to 20 uCi after 30 mins; format: ADME, organism-based; settings: in vivo, 0.5 h; method in brief: as §1
Adipose tissue [10] = experiment: Biodistribution in fat of mouse EMT6 tumor bearing BALB/c mouse at 10 to 20 uCi after 60 mins; format: ADME, organism-based; settings: in vivo, 1 h; method in brief: as §1
EMT6 [11] = experiment: Biodistribution in tumor of mouse EMT6 tumor bearing BALB/c mouse at 10 to 20 uCi after 60 mins; format: ADME, organism-based; settings: emt6, 1 h; method in brief: as §1
Blood [12] = experiment: Biodistribution in blood of mouse EMT6 tumor bearing BALB/c mouse at 10 to 20 uCi after 5 mins; format: ADME, organism-based; settings: in vivo; method in brief: as §1
Bone [13] = experiment: Biodistribution in bone of mouse EMT6 tumor bearing BALB/c mouse at 10 to 20 uCi after 5 mins; format: ADME, organism-based, Bone element; settings: in vivo; method in brief: as §1
Heart [14] = experiment: Biodistribution in heart of EMT6 tumor bearing BALB/c mouse at 10 to 20 uCi after 120 mins; format: ADME, organism-based; settings: in vivo, 2 h; method in brief: as §1
Bone [15] = experiment: Biodistribution in bone of mouse EMT6 tumor bearing BALB/c mouse at 10 to 20 uCi after 120 mins; format: ADME, organism-based, Bone element; settings: in vivo, 2 h; method in brief: as §1
Lung [16] = experiment: Biodistribution in lung of mouse EMT6 tumor bearing BALB/c mouse at 10 to 20 uCi after 5 mins; format: ADME, organism-based; settings: in vivo; method in brief: as §1
Liver [17] = experiment: Biodistribution in liver of mouse EMT6 tumor bearing BALB/c mouse at 10 to 20 uCi after 120 mins; format: ADME, organism-based; settings: in vivo, 2 h; method in brief: as §1
EMT6 [18] = experiment: Biodistribution in tumor of EMT6 tumor bearing BALB/c mouse 10 to 20 uCi after 30 mins; format: ADME, organism-based; settings: emt6, 0.5 h; method in brief: as §1
Adipose tissue [19] = experiment: Biodistribution in fat of mouse EMT6 tumor bearing BALB/c mouse at 10 to 20 uCi after 30 mins; format: ADME, organism-based; settings: in vivo, 0.5 h; method in brief: as §1
Muscle tissue [20] = experiment: Biodistribution in muscle of mouse EMT6 tumor bearing BALB/c mouse at 10 to 20 uCi after 30 mins; format: ADME, organism-based; settings: in vivo, 0.5 h; method in brief: as §1
Heart [21] = experiment: Biodistribution in heart of mouse EMT6 tumor bearing BALB/c mouse at 10 to 20 uCi after 5 mins; format: ADME, organism-based; settings: in vivo; method in brief: as §1
Lung [22] = experiment: Biodistribution in lung of mouse EMT6 tumor bearing BALB/c mouse at 10 to 20 uCi after 30 mins; format: ADME, organism-based; settings: in vivo, 0.5 h; method in brief: as §1
Adipose tissue [23] = experiment: Biodistribution in fat of mouse EMT6 tumor bearing BALB/c mouse at 10 to 20 uCi after 5 mins; format: ADME, organism-based; settings: in vivo; method in brief: as §1
Liver [24] = experiment: Biodistribution in liver of mouse EMT6 tumor bearing BALB/c mouse at 10 to 20 uCi after 30 mins; format: ADME, organism-based; settings: in vivo, 0.5 h; method in brief: as §1
[25] = Decrease in tumor to fat ratio of the drug in mouse EMT6 tumor bearing BALB/c mouse after 1 hr in presence of YUN-143; format: ADME; parameters: scale not given: the % may be the effect or the level left
Method in brief: (§2)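 Blocking: 18F tracer coinjected i.v. with 1 mg/kg cold YUN-143 (σ1/σ2 ligand) into EMT-6 tumor-bearing female Balb/c mice; sacrificed at 60 min; tumor/muscle and tumor/fat ratios from %ID/g of gamma-counted tissues.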

Liver [26] = experiment: Biodistribution in liver of mouse EMT6 tumor bearing BALB/c mouse at 10 to 20 uCi after 60 mins; format: ADME, organism-based; settings: in vivo, 1 h; method in brief: as §1
Lung [27] = experiment: Biodistribution in lung of mouse EMT6 tumor bearing BALB/c mouse at 10 to 20 uCi after 60 mins; format: ADME, organism-based; settings: in vivo, 1 h; method in brief: as §1
Bone [28] = experiment: Biodistribution in bone of mouse EMT6 tumor bearing BALB/c mouse at 10 to 20 uCi after 30 mins; format: ADME, organism-based, Bone element; settings: in vivo, 0.5 h; method in brief: as §1
Kidney [29] = experiment: Biodistribution in kidney of mouse EMT6 tumor bearing BALB/c mouse at 10 to 20 uCi after 30 mins; format: ADME, organism-based; settings: in vivo, 0.5 h; method in brief: as §1
[30] = Decrease in tumor to muscle ratio of the drug in mouse EMT6 tumor bearing BALB/c mouse after 1 hr in presence of YUN-143; format: ADME; parameters: scale not given: the % may be the effect or the level left; method in brief: as §2
Muscle tissue [31] = experiment: Biodistribution in muscle of mouse EMT6 tumor bearing BALB/c mouse at 10 to 20 uCi after 60 mins; format: ADME, organism-based; settings: in vivo, 1 h; method in brief: as §1
Muscle tissue [32] = experiment: Biodistribution in muscle of mouse EMT6 tumor bearing BALB/c mouse at 10 to 20 uCi after 120 mins; format: ADME, organism-based; settings: in vivo, 2 h; method in brief: as §1
Adipose tissue [33] = experiment: Biodistribution in fat of mouse EMT6 tumor bearing BALB/c mouse at 10 to 20 uCi after 120 mins; format: ADME, organism-based; settings: in vivo, 2 h; method in brief: as §1
Brain [34] = experiment: Biodistribution in brain of mouse EMT6 tumor bearing BALB/c mouse at 10 to 20 uCi after 120 mins; format: ADME, organism-based; settings: in vivo, 2 h; method in brief: as §1
Kidney [35] = experiment: Biodistribution in kidney of mouse EMT6 tumor bearing BALB/c mouse at 10 to 20 uCi after 5 mins; format: ADME, organism-based; settings: in vivo; method in brief: as §1
Kidney [36] = experiment: Biodistribution in kidney of mouse EMT6 tumor bearing BALB/c mouse at 10 to 20 uCi after 60 mins; format: ADME, organism-based; settings: in vivo, 1 h; method in brief: as §1
EMT6 [37] = experiment: Biodistribution in tumor of mouse EMT6 tumor bearing BALB/c mouse at 10 to 20 uCi after 5 mins; format: ADME, organism-based; settings: emt6, 5 min; method in brief: as §1
Muscle tissue [38] = experiment: Biodistribution in muscle of EMT6 tumor bearing BALB/c mouse at 10 to 20 uCi after 5 mins; format: ADME, organism-based; settings: in vivo; method in brief: as §1
Liver [39] = experiment: Biodistribution in liver of mouse EMT6 tumor bearing BALB/c mouse at 10 to 20 uCi after 5 mins; format: ADME, organism-based; settings: in vivo; method in brief: as §1
Bone [40] = experiment: Biodistribution in bone of mouse EMT6 tumor bearing BALB/c mouse at 10 to 20 uCi after 60 mins; format: ADME, organism-based, Bone element; settings: in vivo, 1 h; method in brief: as §1
Kidney [41] = experiment: Biodistribution in kidney of mouse EMT6 tumor bearing BALB/c mouse at 10 to 20 uCi after 120 mins; format: ADME, organism-based; settings: in vivo, 2 h; method in brief: as §1
Brain [42] = experiment: Biodistribution in brain of EMT6 tumor bearing BALB/c mouse at 10 to 20 uCi after 30 mins; format: ADME, organism-based; settings: in vivo, 0.5 h; method in brief: as §1
Brain [43] = experiment: Biodistribution in brain of EMT6 tumor bearing BALB/c mouse at 10 to 20 uCi after 5 mins; format: ADME, organism-based; settings: in vivo; method in brief: as §1
[44] = Displacement of [3H]DTG from sigma 2 receptor in rat liver membrane after 120 mins; format: cell membranes
Method in brief: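 Rat liver membranes (~300 µg protein) incubated with ~5 nM [3H]DTG plus 1 µM (+)-pentazocine to mask σ1 sites, 120 min at room temperature; 10 µM haloperidol defines nonspecific binding; filtration and scintillation counting. One-site nonlinear regression IC50, converted to Ki by Cheng-Prusoff; mean ± SEM.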

SMILES: COc1cc2c(cc1OC)CN(CCCCNC(=O)c1cc(C)ccc1OCC[18F])CC2
- Drug uptake (Heart [1]): 0.55 % ID/g
- Drug uptake (Blood [2]): 0.35 % ID/g
- Drug uptake (EMT6 [3]): 0.64 % ID/g
- Drug uptake (Lung [4]): 0.43 % ID/g
- Ratio [5]: 8
- Drug uptake (Brain [6]): 0.18 % ID/g
- Drug uptake (Blood [7]): 1.16 % ID/g
- Drug uptake (Blood [8]): 0.56 % ID/g
- Drug uptake (Heart [9]): 1.15 % ID/g
- Drug uptake (Adipose tissue [10]): 0.22 % ID/g
- Drug uptake (EMT6 [11]): 1.14 % ID/g
- Drug uptake (Blood [12]): 2.49 % ID/g
- Drug uptake (Bone [13]): 2.49 % ID/g
- Drug uptake (Heart [14]): 0.27 % ID/g
- Drug uptake (Bone [15]): 0.45 % ID/g
- Drug uptake (Lung [16]): 10.26 % ID/g
- Drug uptake (Liver [17]): 2.05 % ID/g
- Drug uptake (EMT6 [18]): 2.54 % ID/g
- Drug uptake (Adipose tissue [19]): 0.59 % ID/g
- Drug uptake (Muscle tissue [20]): 0.7 % ID/g
- Drug uptake (Heart [21]): 3.73 % ID/g
- Drug uptake (Lung [22]): 2.36 % ID/g
- Drug uptake (Adipose tissue [23]): 1.95 % ID/g
- Drug uptake (Liver [24]): 10.51 % ID/g
- Activity [25]: 50%
- Drug uptake (Liver [26]): 4.14 % ID/g
- Drug uptake (Lung [27]): 0.88 % ID/g
- Drug uptake (Bone [28]): 0.96 % ID/g
- Drug uptake (Kidney [29]): 6.86 % ID/g
- Activity [30]: 50%
- Drug uptake (Muscle tissue [31]): 0.34 % ID/g
- Drug uptake (Muscle tissue [32]): 0.24 % ID/g
- Drug uptake (Adipose tissue [33]): 0.08 % ID/g
- Drug uptake (Brain [34]): 0.12 % ID/g
- Drug uptake (Kidney [35]): 29.18 % ID/g
- Drug uptake (Kidney [36]): 2.51 % ID/g
- Drug uptake (EMT6 [37]): 3.67 % ID/g
- Drug uptake (Muscle tissue [38]): 1.86 % ID/g
- Drug uptake (Liver [39]): 23.33 % ID/g
- Drug uptake (Bone [40]): 0.55 % ID/g
- Drug uptake (Kidney [41]): 0.87 % ID/g
- Drug uptake (Brain [42]): 0.27 % ID/g
- Drug uptake (Brain [43]): 0.76 % ID/g

SMILES: COc1cc2c(cc1OC)CN(CCCCNC(=O)c1cc(I)ccc1OCCF)CC2
- Ki [44]: 1.06 nM
